Converted amounts (≈) assume the structure as drawn.
Tests used:
Type in all cases: functional
Klebsiella pneumoniae = test: Antibacterial activity against Klebsiella pneumoniae after 24 hrs by microbroth dilution method
Procedure, shortened: (§1)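 Tested by CLSI-standard broth microdilution against a panel of eleven bacterial strains, Gram-positive and Gram-negative, including MRSA.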

Pseudomonas aeruginosa [1] = test: Antibacterial activity against Pseudomonas aeruginosa after 24 hrs by microbroth dilution method; procedure, shortened: as §1
Escherichia coli [2] = test: Antibacterial activity against Escherichia coli ATCC 25922 after 24 hrs by microbroth dilution method; conditions: ATCC 25922, 24 h; procedure, shortened: as §1
Staphylococcus aureus [3] = test: Antibacterial activity against Staphylococcus aureus ATCC 29213 after 24 hrs by microbroth dilution method; conditions: ATCC 29213, 24 h; procedure, shortened: as §1
Staphylococcus aureus [4] = test: Antibacterial activity against Staphylococcus aureus after 24 hrs by microbroth dilution method; procedure, shortened: as §1
Aspergillus fumigatus [5] = test: Potency index, ratio of fluconazole MIC to compound MIC for antifungal activity against Aspergillus fumigatus
Pseudomonas aeruginosa [6] = test: Antibacterial activity against Pseudomonas aeruginosa ATCC 27853 after 24 hrs by microbroth dilution method; conditions: ATCC 27853, 24 h; procedure, shortened: as §1
Aspergillus fumigatus [7] = test: Antifungal activity against Aspergillus fumigatus after 24 hrs by microbroth dilution method
Staphylococcus aureus [8] = test: Antibacterial activity against Staphylococcus aureus ATCC 25923 after 24 hrs by microbroth dilution method; conditions: ATCC 25923, 24 h; procedure, shortened: as §1
Staphylococcus aureus [9] = test: Antibacterial activity against methicillin resistant Staphylococcus aureus after 24 hrs by microbroth dilution method; procedure, shortened: as §1
Enterococcus faecalis = test: Antibacterial activity against Enterococcus faecalis after 24 hrs by microbroth dilution method; procedure, shortened: as §1
Escherichia coli [10] = test: Antibacterial activity against Escherichia coli after 24 hrs by microbroth dilution method; procedure, shortened: as §1
Acinetobacter baumannii = test: Antibacterial activity against Acinetobacter baumannii after 24 hrs by microbroth dilution method; procedure, shortened: as §1
Candida albicans = test: Antifungal activity against Candida albicans ATCC 90023 after 24 hrs by microbroth dilution method; conditions: ATCC 90023, 24 h

## CCOP(=O)(OCC)C(Nc1ncccn1)c1ccc(Cl)cc1Cl (stereo not given)
Klebsiella pneumoniae
  MIC: 64 µg/mL (≈ 164 µM)
Pseudomonas aeruginosa [1]
  MIC: 64 µg/mL (≈ 164 µM)
Escherichia coli [2]
  MIC: 16 µg/mL (≈ 41 µM)
Staphylococcus aureus [3]
  MIC: 64 µg/mL (≈ 164 µM)
Staphylococcus aureus [4]
  MIC: 64 µg/mL (≈ 164 µM)
Aspergillus fumigatus [5]
  Ratio: 16
Pseudomonas aeruginosa [6]
  MIC: 8 µg/mL (≈ 20.5 µM)
Aspergillus fumigatus [7]
  MIC: > 16 µg/mL
Staphylococcus aureus [8]
  MIC: 8 µg/mL (≈ 20.5 µM)
Staphylococcus aureus [9]
  MIC: 8 µg/mL (≈ 20.5 µM)
Enterococcus faecalis
  MIC: 32 µg/mL (≈ 82 µM)
Escherichia coli [10]
  MIC: 256 µg/mL (≈ 656 µM)
Acinetobacter baumannii
  MIC: 64 µg/mL (≈ 164 µM)
Candida albicans
  MIC: 8 µg/mL (≈ 20.5 µM)

## CCOP(=O)(OCC)C(Nc1ncccn1)c1ccc(Cl)cc1 (stereo not given)
Klebsiella pneumoniae
  MIC: 128 µg/mL (≈ 360 µM)
Pseudomonas aeruginosa [1]
  MIC: 256 µg/mL (≈ 720 µM)
Escherichia coli [2]
  MIC: 256 µg/mL (≈ 720 µM)
Staphylococcus aureus [3]
  MIC: 256 µg/mL (≈ 720 µM)
Staphylococcus aureus [4]
  MIC: 256 µg/mL (≈ 720 µM)
Aspergillus fumigatus [5]
  Ratio: 16
Pseudomonas aeruginosa [6]
  MIC: 8 µg/mL (≈ 22.5 µM)
Aspergillus fumigatus [7]
  MIC: > 16 µg/mL
Staphylococcus aureus [8]
  MIC: 64 µg/mL (≈ 180 µM)
Staphylococcus aureus [9]
  MIC: 64 µg/mL (≈ 180 µM)
Enterococcus faecalis
  MIC: 32 µg/mL (≈ 89.9 µM)
Escherichia coli [10]
  MIC: 512 µg/mL (≈ 1440 µM)
Acinetobacter baumannii
  MIC: 128 µg/mL (≈ 360 µM)
Candida albicans
  MIC: 8 µg/mL (≈ 22.5 µM)

## CCOP(=O)(OCC)C(Nc1ncccn1)c1ccc([N+](=O)[O-])cc1 (stereo not given)
Klebsiella pneumoniae
  MIC: 256 µg/mL (≈ 699 µM)
Pseudomonas aeruginosa [1]
  MIC: 256 µg/mL (≈ 699 µM)
Escherichia coli [2]
  MIC: 128 µg/mL (≈ 349 µM)
Staphylococcus aureus [3]
  MIC: 256 µg/mL (≈ 699 µM)
Staphylococcus aureus [4]
  MIC: 256 µg/mL (≈ 699 µM)
Aspergillus fumigatus [5]
  Ratio: 16
Pseudomonas aeruginosa [6]
  MIC: 16 µg/mL (≈ 43.7 µM)
Aspergillus fumigatus [7]
  MIC: > 16 µg/mL
Staphylococcus aureus [8]
  MIC: 8 µg/mL (≈ 21.8 µM)
Staphylococcus aureus [9]
  MIC: 128 µg/mL (≈ 349 µM)
Enterococcus faecalis
  MIC: 32 µg/mL (≈ 87.4 µM)
Escherichia coli [10]
  MIC: 256 µg/mL (≈ 699 µM)
Acinetobacter baumannii
  MIC: 128 µg/mL (≈ 349 µM)

## C#CCn1c(CCCC)nc(Cl)c1C(Nc1ncccn1)P(=O)(OCC)OCC (stereo not given)
Klebsiella pneumoniae
  MIC: 256 µg/mL (≈ 582 µM)
Pseudomonas aeruginosa [1]
  MIC: 256 µg/mL (≈ 582 µM)
Escherichia coli [2]
  MIC: 128 µg/mL (≈ 291 µM)
Staphylococcus aureus [3]
  MIC: 256 µg/mL (≈ 582 µM)
Staphylococcus aureus [4]
  MIC: 64 µg/mL (≈ 145 µM)
Aspergillus fumigatus [5]
  Ratio: 16
Pseudomonas aeruginosa [6]
  MIC: 256 µg/mL (≈ 582 µM)
Aspergillus fumigatus [7]
  MIC: > 16 µg/mL
Staphylococcus aureus [8]
  MIC: 32 µg/mL (≈ 72.7 µM)
Staphylococcus aureus [9]
  MIC: 128 µg/mL (≈ 291 µM)
Enterococcus faecalis
  MIC: 256 µg/mL (≈ 582 µM)
Escherichia coli [10]
  MIC: 256 µg/mL (≈ 582 µM)
Acinetobacter baumannii
  MIC: 128 µg/mL (≈ 291 µM)

## CCOP(=O)(OCC)C(Nc1ncccn1)c1cn(CC)c2ccccc12 (stereo not given)
Klebsiella pneumoniae
  MIC: 64 µg/mL (≈ 165 µM)
Pseudomonas aeruginosa [1]
  MIC: 256 µg/mL (≈ 659 µM)
Escherichia coli [2]
  MIC: 256 µg/mL (≈ 659 µM)
Staphylococcus aureus [3]
  MIC: 256 µg/mL (≈ 659 µM)
Staphylococcus aureus [4]
  MIC: 64 µg/mL (≈ 165 µM)
Aspergillus fumigatus [5]
  Ratio: 16
Pseudomonas aeruginosa [6]
  MIC: 128 µg/mL (≈ 330 µM)
Aspergillus fumigatus [7]
  MIC: > 16 µg/mL
Staphylococcus aureus [8]
  MIC: 64 µg/mL (≈ 165 µM)
Staphylococcus aureus [9]
  MIC: 4 µg/mL (≈ 10.3 µM)
Enterococcus faecalis
  MIC: 128 µg/mL (≈ 330 µM)
Escherichia coli [10]
  MIC: 256 µg/mL (≈ 659 µM)
Acinetobacter baumannii
  MIC: 64 µg/mL (≈ 165 µM)

## OC(Cn1cncn1)(Cn1cncn1)c1ccc(F)cc1F [FLUCONAZOLE]
Aspergillus fumigatus [7]
  MIC: > 16 µg/mL

## CCOP(=O)(OCC)C(Nc1ncccn1)c1ccc(C)cc1 (stereo not given)
Klebsiella pneumoniae
  MIC: 128 µg/mL (≈ 382 µM)
Pseudomonas aeruginosa [1]
  MIC: 256 µg/mL (≈ 763 µM)
Escherichia coli [2]
  MIC: 128 µg/mL (≈ 382 µM)
Staphylococcus aureus [3]
  MIC: 256 µg/mL (≈ 763 µM)
Staphylococcus aureus [4]
  MIC: 256 µg/mL (≈ 763 µM)
Aspergillus fumigatus [5]
  Ratio: 16
Pseudomonas aeruginosa [6]
  MIC: 64 µg/mL (≈ 191 µM)
Aspergillus fumigatus [7]
  MIC: > 16 µg/mL
Staphylococcus aureus [8]
  MIC: 16 µg/mL (≈ 47.7 µM)
Staphylococcus aureus [9]
  MIC: 128 µg/mL (≈ 382 µM)
Enterococcus faecalis
  MIC: 8 µg/mL (≈ 23.9 µM)
Escherichia coli [10]
  MIC: 256 µg/mL (≈ 763 µM)
Acinetobacter baumannii
  MIC: 128 µg/mL (≈ 382 µM)

## O=P(O)(O)C(Nc1ncccn1)c1ccc(F)cc1 (stereo not given)
Klebsiella pneumoniae
  MIC: 256 µg/mL (≈ 904 µM)
Pseudomonas aeruginosa [1]
  MIC: 256 µg/mL (≈ 904 µM)
Escherichia coli [2]
  MIC: 128 µg/mL (≈ 452 µM)
Staphylococcus aureus [3]
  MIC: 256 µg/mL (≈ 904 µM)
Staphylococcus aureus [4]
  MIC: 256 µg/mL (≈ 904 µM)
Aspergillus fumigatus [5]
  Ratio: 16
Pseudomonas aeruginosa [6]
  MIC: 128 µg/mL (≈ 452 µM)
Aspergillus fumigatus [7]
  MIC: > 16 µg/mL
Staphylococcus aureus [8]
  MIC: 128 µg/mL (≈ 452 µM)
Staphylococcus aureus [9]
  MIC: 128 µg/mL (≈ 452 µM)
Enterococcus faecalis
  MIC: 256 µg/mL (≈ 904 µM)
Escherichia coli [10]
  MIC: 256 µg/mL (≈ 904 µM)
Acinetobacter baumannii
  MIC: 256 µg/mL (≈ 904 µM)

## CCOP(=O)(OCC)C(Nc1ncccn1)c1ccc2oc(=O)ccc2c1 (stereo not given)
Klebsiella pneumoniae
  MIC: 512 µg/mL (≈ 1320 µM)
Pseudomonas aeruginosa [1]
  MIC: 64 µg/mL (≈ 164 µM)
Escherichia coli [2]
  MIC: 256 µg/mL (≈ 658 µM)
Staphylococcus aureus [3]
  MIC: 128 µg/mL (≈ 329 µM)
Staphylococcus aureus [4]
  MIC: 128 µg/mL (≈ 329 µM)
Aspergillus fumigatus [5]
  Ratio: 16
Pseudomonas aeruginosa [6]
  MIC: 512 µg/mL (≈ 1320 µM)
Aspergillus fumigatus [7]
  MIC: > 16 µg/mL
Staphylococcus aureus [8]
  MIC: 64 µg/mL (≈ 164 µM)
Staphylococcus aureus [9]
  MIC: 256 µg/mL (≈ 658 µM)
Enterococcus faecalis
  MIC: 512 µg/mL (≈ 1320 µM)
Escherichia coli [10]
  MIC: 512 µg/mL (≈ 1320 µM)
Acinetobacter baumannii
  MIC: 64 µg/mL (≈ 164 µM)

## CCOP(=O)(OCC)C(Nc1ncccn1)c1ccc(OC)cc1 (stereo not given)
Klebsiella pneumoniae
  MIC: 256 µg/mL (≈ 729 µM)
Pseudomonas aeruginosa [1]
  MIC: 128 µg/mL (≈ 364 µM)
Escherichia coli [2]
  MIC: 256 µg/mL (≈ 729 µM)
Staphylococcus aureus [3]
  MIC: 256 µg/mL (≈ 729 µM)
Staphylococcus aureus [4]
  MIC: 256 µg/mL (≈ 729 µM)
Aspergillus fumigatus [5]
  Ratio: 16
Pseudomonas aeruginosa [6]
  MIC: 4 µg/mL (≈ 11.4 µM)
Aspergillus fumigatus [7]
  MIC: > 16 µg/mL
Staphylococcus aureus [8]
  MIC: 64 µg/mL (≈ 182 µM)
Staphylococcus aureus [9]
  MIC: 256 µg/mL (≈ 729 µM)
Enterococcus faecalis
  MIC: 64 µg/mL (≈ 182 µM)
Escherichia coli [10]
  MIC: 256 µg/mL (≈ 729 µM)
Acinetobacter baumannii
  MIC: 128 µg/mL (≈ 364 µM)
